From PubChem
Shown are actives, neighbours in structure and some others; about 1.6% of the full set was active somewhere.
KLK7 zymogen act – activators of human kallikrein-7 zymogen; P49862; purified proKLK7, EDANS-DABCYL substrate fluorescence; 100% is mature enzyme control, 0% vehicle; activation, % at 7 µM; 0.9% of 370,000 active;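 active = activation above the mean of all tested compounds plus 3 SD, computed per campaign excluding outliers beyond control limits, cut at about 13% in these data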
procasp3 activ – activators of human procaspase-3; recombinant procaspase-3 D3A, Ac-DEVD-pNA absorbance 405 nm; P42574; 0.11% of 330,000 active; activation, % at 8.5 µM;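 active = activation above the mean of all tested compounds plus 3 SD, cut at about 21% in these data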;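 note: 0% = DMSO alone and 100% = DMSO wells spiked with extra 5 µM PC-3 D3A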
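Assay system – Procaspase-3 D3A mutant · Benchmarks – DMSO low control, extra-enzyme high control · Technique – 405 nm absorbance of p-nitroaniline, reads at 0 and 120 min · Doses – 8.5 µM nominal · Measure – % activation between DMSO and enzyme-spiked controls · Also added – Ac-DEVD-pNA chromogenic peptide substrate · Schedule – 1 h compound preincubation, 2 h substrate hydrolysis at 25 °C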
Neddylation inh – inhibitors of human cullin neddylation. P61081+Q13564. TR-FRET cullin neddylation, biochemical. calls only at 25 µM. 0.58% of 360,000 active; in the data active = inhibition above about 36%
proCasp7 act – counter-screen: procaspase-7 (human) activation; 0.093% of 330,000 active; activation, % at 8.5 µM; recombinant procaspase-7, Ac-DEVD-pNA absorbance 405 nm; D23A/D198A/D206A triple mutant, cannot self-cleave; scale: DMSO 0, 5 µM enzyme 100;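 active = percent activation above the screen-wide mean plus 3 SD, cut at about 25% in these data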
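Assay system: Uncleavable procaspase-7 mutant enzyme | Input: 2 µM procaspase-7 mutant as dispensed | Timing: 1 h compound preincubation, 2 h substrate cleavage, 25 °C | Repeats: One well per compound | Control set: DMSO wells as 0%, DMSO with 5 µM added PC-7 as 100% | Technique: Epi-absorbance of released pNA at 405 nm, two timepoints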
proKLK7 act conf – confirmation of human kallikrein-7 zymogen activators | purified proKLK7, EDANS-DABCYL substrate fluorescence; scaled: vehicle 0, mature enzyme 100 | 68% of 3,200 active | activation, % at 7 µM | shares compounds with KLK7 zymogen act;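 active = activation, as change over the incubation, above the mean of all tested compounds plus 3 SD, cut at about 13% in these data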
EDANS-DABCYL int – fluorescence interference counter-screen for KLK7 activators; shares compounds with KLK7 zymogen act; EDANS-DABCYL substrate fluorescence interference, no enzyme, 4 h; solvent 0%, active enzyme control 100%; activation, % at 7 µM; 80% of 3,200 active;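 active = activation above the all-compound mean plus 3 SD, ignoring values outside control-based bounds, cut at about 4.8% in these data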;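 note: value is the 4 h activation minus the activation read at time zero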
EDANS interf – EDANS fluorescence interference in dose response, no enzyme | EDANS-DABCYL peptide fluorescence interference | shares compounds with KLK7 zymogen act | AID 720493 | 20% of 250 active | EC50, µM;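 active = compounds that raise the fluorescence signal in this interference counterscreen, with EC50 at or below 10 µM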;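 note: intact quenched peptide substrate alone read at 355 nm excitation and 520 nm emission; signal is fluorescence gain from T0 to T4 after four hours at room temperature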
Active calls of the source: *; i = inactive; / = no result shown.

SMILES	KLK7 zymogen act	procasp3 activ	Neddylation inh	proCasp7 act	proKLK7 act conf	EDANS-DABCYL int	others
O=C(O)c1ccc(-c2ccccn2)s1	0	2	i	2	/	/
COc1ccc2c(c1)c1ncn(CCN3CCNCC3)c(=O)c1n2C	25*	-3	/	-3	18*	17*
Cc1ccc(C)c(-n2c3nc(=O)[nH]c(=O)c-3cc3cc([N+](=O)[O-])ccc32)c1	2	-11	i	11	/	/
Nc1ccc(-c2nnc(-c3ccc(N)cc3)o2)cc1	18*	-1	/	-14	36*	44*
O=C1CCC(C(=O)N2CCCCCC2)CN1CCc1ccc(Cl)cc1 (stereo not given)	-1	-4	i	7	/	/
CCCCc1cc(=O)oc2c(CN3CCN(C)CC3)c(O)ccc12	53*	12	/	13	70*	75*
COCCOC(=O)C1=C(C)NC2=C(C(=O)CC(C)(C)C2)C1c1cccnc1 (stereo not given)	18*	-9	/	2	39*	34*
CC1=C(C(N)=O)C(c2cccs2)n2ncnc2N1 (stereo not given)	0	0	i	1	/	/
Cc1cn(-c2cc(NC(=O)c3ccc(C)c(NC(=O)c4cccc(-c5cn[nH]c(=O)c5)c4)c3)cc(C(F)(F)F)c2)cn1	/	3	i	2	/	/
CCCCN(CC)CCNC(=O)c1cc2c(=O)n(C)c3ccccc3c2s1	19*	2	/	6	1	-2
CCOCCCn1c(=NC(C)=O)c(C#N)cc2c(=O)n3ccccc3nc21	23*	-6	/	-5	6	17*
COc1ccc(-c2cc(C(F)F)n3ncc(C(=O)N4CCc5ccccc54)c3n2)cc1	0	2	i	-10	/	/
O=C1Nc2ccccc2O/C1=C\c1c(F)cccc1Cl	17*	-5	/	-6	-69	-54
Cc1cccc(OCC(=O)N2CCC3(CC2)CC(=O)c2ccccc2O3)c1	0	2	i	6	/	/
Cn1c(=O)c2cc(NC(=S)NC3CCCCC3)ccc2n1-c1ccccc1	-14	/	i	/	/	/
COc1cccc(CN(C)Cc2cc(=O)oc3c(C)c(C)ccc23)c1	1	/	i	/	/	/
CS(=O)(=O)Nc1ccc(-c2cnc3cccnn23)cc1	76*	/	/	/	14*	11*	EDANS interf=i
COc1cccc(NC(=O)c2cc(-c3ccc(OC)cc3OC)nc3ccccc23)c1	67*	-5	i	2	-14	-12
COc1ccccc1C1C=C(c2ccc(Cl)cc2)Nc2nc(N3C(=O)CCC3=O)nn21 (stereo not given)	6	-7	/	1	/	/
CC(C)[C@H](NC(=O)c1ccccc1)C(=O)N1CCC[C@H]1C(=O)NCCc1ccccc1Cl	0	/	/	/	/	/
Cc1cc(NCCCn2ccnc2)n2c(nc3ccccc32)c1C#N	17*	-3	/	-2	54*	72*
O=C(O)c1ccccc1C1Nc2ccccc2C(=O)N1CCCN1CCOCC1 (stereo not given)	2	14	i	2	/	/
COc1ccc(OCC(C)CN2CCC(C(O)(c3ccccc3)c3ccccc3)CC2)cc1 (stereo not given)	0	/	/	/	/	/
CCOC(=O)c1cn2nc(Oc3ccc(NC(C)=O)cc3)ccc2n1	0	-10	i	1	/	/
COCCCNC(=S)N/N=C/c1ccc(N(C)C)cc1	26*	4	/	-4	41*	41*
SMILES	KLK7 zymogen act	procasp3 activ	Neddylation inh	proCasp7 act	proKLK7 act conf	EDANS-DABCYL int	others
COC(=O)c1nc2n(n1)C(c1cccc(Cl)c1)C1=C(CCCC1=O)N2 (stereo not given)	20*	17	i	4	14*	19*
CC1CC(=O)C2=C(C1)Nc1nc3ccccc3n1C2c1cccnc1 (stereo not given)	76*	-2	/	1	64*	72*
COc1cc2c(cc1OC)CN(C(=O)CN1CCN(S(=O)(=O)c3ccccc3Br)CC1)CC2	30*	1	i	4	1	0
CC1(C)C2CCC1(CS(=O)(=O)Nc1ccccc1)C(=O)C2 (stereo not given)	1	-3	i	3	/	/
Cc1cc(Nc2cccc(F)c2)nc(-c2ccccc2O)n1	197*	-1	i	6	13*	-69	EDANS interf=>70
O=C(COC(=O)/C=C/c1ccc(F)cc1)NC1CCCC1	0	/	i	/	/	/
CCOC(=O)[C@@]12CN(C(=O)OC(C)(C)C)CC=C1N(Cc1ccc(OC)cc1)C(=O)[C@H]2CC(=O)NCCCCc1ccccc1	1	/	/	/	/	/
